Measured values: ChEMBL document CHEMBL3352791, “Thioaryl naphthylmethanone oxime ether analogs as novel anticancer agents” (J Med Chem, 2014)
The source made the active and inactive calls. The rule behind the calls is not given here.

Experiments:
MDA-MB-231 [1] = test: Inhibition of EGF-induced cell migration in human MDA-MB-231 cells assessed as decrease in number of cells toward free space at 1 uM after 24 hrs by wound healing assay; assay type: functional, cell-based
Outline: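 Confluent MDA-MB-231 monolayers scratch-wounded, washed and treated at 1μM in serum-free medium ± EGF (100ng/ml) for 24 h. Wound closure measured as distances in six random fields at 10×.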

MCF7 [2] = test: Inhibition of IGF1 expression in human MCF7 cells at 5 uM by ELISA; assay type: functional, cell-based
[3] = target: T1, Signal transducer and activator of transcription 1-alpha/beta (Homo sapiens) (UniProt P42224); test: Inhibition of EGF-induced STAT1 phosphorylation in human MCF7 cells at 1 uM by ELISA; assay type: cell-based
T1 sequence (whole entry): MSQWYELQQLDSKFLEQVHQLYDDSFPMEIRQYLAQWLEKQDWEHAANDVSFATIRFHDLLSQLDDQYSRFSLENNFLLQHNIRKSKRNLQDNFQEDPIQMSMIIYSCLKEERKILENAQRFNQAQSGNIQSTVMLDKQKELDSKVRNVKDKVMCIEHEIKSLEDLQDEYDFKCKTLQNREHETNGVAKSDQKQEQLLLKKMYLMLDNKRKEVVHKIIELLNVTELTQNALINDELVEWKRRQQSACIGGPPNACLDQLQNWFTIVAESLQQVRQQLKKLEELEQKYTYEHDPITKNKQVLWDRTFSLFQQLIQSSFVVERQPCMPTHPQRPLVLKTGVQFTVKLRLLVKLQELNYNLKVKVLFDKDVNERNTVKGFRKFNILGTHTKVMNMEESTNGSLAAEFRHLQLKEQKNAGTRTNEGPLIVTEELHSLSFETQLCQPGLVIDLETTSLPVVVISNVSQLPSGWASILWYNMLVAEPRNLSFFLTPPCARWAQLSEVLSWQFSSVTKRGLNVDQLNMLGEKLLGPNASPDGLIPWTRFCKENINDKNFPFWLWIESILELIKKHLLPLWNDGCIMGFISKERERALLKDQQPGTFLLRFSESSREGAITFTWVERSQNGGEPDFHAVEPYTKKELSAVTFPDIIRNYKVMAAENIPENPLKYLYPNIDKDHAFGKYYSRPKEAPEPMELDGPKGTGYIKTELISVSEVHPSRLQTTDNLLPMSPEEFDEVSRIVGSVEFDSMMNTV

MDA-MB-231 [4] = test: Induction of apoptosis in human […] cells assessed as caspase 9 activation at 2.5 to 7.5 uM by Caspase-Glo assay; assay type: functional, cell-based
Outline: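 Caspase-8, -9 and -3 activities measured with Caspase-Glo 8, 9 and 3 kits; mean ± SEM from three independent experiments.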

MCF7 [5] = test: Inhibition of INS expression in human MCF7 cells at 5 uM by ELISA; assay type: functional, cell-based
[6] = target: T1, Signal transducer and activator of transcription 1-alpha/beta (Homo sapiens); test: Inhibition of basal level STAT1 phosphorylation in human MDA-MB-231 cells at 1 uM by ELISA; assay type: cell-based
[7] = target: Signal transducer and activator of transcription 3 (Homo sapiens) (UniProt P40763); test: Inhibition of basal level STAT3 phosphorylation in human MCF7 cells at 1 uM by ELISA; assay type: cell-based
Chain of Signal transducer and activator of transcription 3 (Homo sapiens) (P40763 whole entry): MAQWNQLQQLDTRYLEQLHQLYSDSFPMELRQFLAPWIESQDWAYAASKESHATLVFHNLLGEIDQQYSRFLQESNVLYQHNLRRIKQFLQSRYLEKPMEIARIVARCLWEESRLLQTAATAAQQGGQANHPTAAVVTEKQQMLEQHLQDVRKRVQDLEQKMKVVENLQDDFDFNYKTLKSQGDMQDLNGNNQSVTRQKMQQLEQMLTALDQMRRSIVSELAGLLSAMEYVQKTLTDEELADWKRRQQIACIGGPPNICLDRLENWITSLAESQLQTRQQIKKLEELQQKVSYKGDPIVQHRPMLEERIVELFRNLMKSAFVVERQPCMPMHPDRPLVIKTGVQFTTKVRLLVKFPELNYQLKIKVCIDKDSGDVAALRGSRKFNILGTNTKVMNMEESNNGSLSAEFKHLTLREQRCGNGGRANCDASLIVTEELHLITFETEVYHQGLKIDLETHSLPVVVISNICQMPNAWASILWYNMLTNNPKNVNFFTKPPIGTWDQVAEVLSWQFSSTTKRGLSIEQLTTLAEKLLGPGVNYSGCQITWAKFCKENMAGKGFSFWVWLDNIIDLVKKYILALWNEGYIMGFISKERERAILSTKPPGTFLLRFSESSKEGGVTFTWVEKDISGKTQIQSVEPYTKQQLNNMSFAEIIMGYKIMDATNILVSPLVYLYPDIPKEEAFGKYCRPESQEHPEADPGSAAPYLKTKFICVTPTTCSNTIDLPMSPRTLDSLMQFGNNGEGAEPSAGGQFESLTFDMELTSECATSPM

MDA-MB-231 [8] = test: Inhibition of secreted PAI-1 protein expression in human MDA-MB-231 cells at 1 uM after 24 hrs by ELISA; assay type: functional, cell-based
Outline: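 MDA-MB-231 cells were treated at 1µM for 24 h, with or without EGF. PAI-1 protein concentration in the collected conditioned medium was then measured by ELISA.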

MCF7 [9] = test: Induction of apoptosis in human […] cells assessed as loss of mitochondrial membrane potential at 5 uM after 24 hrs by JC-1 staining based flow cytometry; assay type: functional, cell-based
Outline: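 Cells given 5μM compound for 24 h, trypsinized, stained with JC-1 (1μg/ml) in medium 15 min at 37°C, PBS-washed, analysed by flow cytometry on FL1 and FL2 channels.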

[10] = test system: Mast/stem cell growth factor receptor Kit (Homo sapiens), P10721 [D816G]; test: Inhibition of cKit D816G mutant (unknown origin) at 10 uM
Chain of Mast/stem cell growth factor receptor Kit (Homo sapiens), P10721 [D816G] (P10721 whole entry D816G): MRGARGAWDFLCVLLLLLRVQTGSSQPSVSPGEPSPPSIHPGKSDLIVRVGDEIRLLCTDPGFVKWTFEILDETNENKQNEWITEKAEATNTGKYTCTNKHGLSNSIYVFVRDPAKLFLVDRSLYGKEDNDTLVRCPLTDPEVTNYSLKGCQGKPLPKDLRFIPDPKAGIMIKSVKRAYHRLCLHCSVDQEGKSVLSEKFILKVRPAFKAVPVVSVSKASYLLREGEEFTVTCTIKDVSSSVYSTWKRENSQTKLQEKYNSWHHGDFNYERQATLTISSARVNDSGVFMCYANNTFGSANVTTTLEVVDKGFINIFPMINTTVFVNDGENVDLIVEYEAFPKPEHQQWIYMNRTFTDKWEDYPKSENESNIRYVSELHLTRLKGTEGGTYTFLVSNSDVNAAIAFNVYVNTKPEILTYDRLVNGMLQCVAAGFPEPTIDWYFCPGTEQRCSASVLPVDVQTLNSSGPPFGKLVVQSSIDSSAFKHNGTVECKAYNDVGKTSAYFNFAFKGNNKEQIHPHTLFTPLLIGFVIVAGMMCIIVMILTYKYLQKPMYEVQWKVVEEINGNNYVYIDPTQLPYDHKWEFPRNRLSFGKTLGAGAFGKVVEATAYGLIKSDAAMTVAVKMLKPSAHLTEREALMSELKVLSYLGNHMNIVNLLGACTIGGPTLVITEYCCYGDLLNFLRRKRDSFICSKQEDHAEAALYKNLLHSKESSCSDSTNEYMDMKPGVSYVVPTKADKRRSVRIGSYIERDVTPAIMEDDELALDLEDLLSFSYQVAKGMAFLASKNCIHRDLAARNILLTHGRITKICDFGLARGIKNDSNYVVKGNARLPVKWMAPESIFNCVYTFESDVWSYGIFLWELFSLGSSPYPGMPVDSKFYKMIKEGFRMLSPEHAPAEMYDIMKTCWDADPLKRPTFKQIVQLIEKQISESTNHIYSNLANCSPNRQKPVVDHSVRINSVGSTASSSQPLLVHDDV
Outline: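 Cell-free kinase profiling was run as a standard 33P-ATP-based in vitro kinase assay.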

[11] = target: ETS domain-containing protein Elk-1 (Homo sapiens) (UniProt P19419); test: Inhibition of EGF-induced phosphorylated ELK1 in human MDA-MB-231 cells at 1 uM by ELISA; assay type: cell-based
Chain of ETS domain-containing protein Elk-1 (Homo sapiens) (P19419 whole entry, the tested form may be a part): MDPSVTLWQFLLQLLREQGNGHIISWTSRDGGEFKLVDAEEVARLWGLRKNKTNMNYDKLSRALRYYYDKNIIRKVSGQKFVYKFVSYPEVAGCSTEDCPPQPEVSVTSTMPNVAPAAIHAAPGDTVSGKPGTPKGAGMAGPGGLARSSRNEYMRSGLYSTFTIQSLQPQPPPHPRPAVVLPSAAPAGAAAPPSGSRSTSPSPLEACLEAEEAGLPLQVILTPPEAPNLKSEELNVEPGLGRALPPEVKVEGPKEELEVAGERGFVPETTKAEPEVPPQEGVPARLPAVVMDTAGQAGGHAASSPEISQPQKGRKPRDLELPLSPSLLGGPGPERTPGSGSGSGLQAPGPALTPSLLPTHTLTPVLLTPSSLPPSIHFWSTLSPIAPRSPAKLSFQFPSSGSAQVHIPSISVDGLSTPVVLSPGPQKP

MDA-MB-231 [12] = test: Cell cycle arrest in human […] cells assessed as accumulation at S phase at 5 uM by propidium iodide staining by FACS analysis (reference value: 13.72%); assay type: functional
Mus musculus = test: Toxicity in human MCF7 cells xenografted in NIH-3 mouse assessed as changed in body weight at 16 mg/kg, po for 29 days relative to control; assay type: organism-based; parameters: dose 16 mg/kg, route oral; settings: in vivo, 696 h
MDA-MB-231 [13] = test: Cell cycle arrest in human […] cells assessed as accumulation at G1 phase at 5 uM by propidium iodide staining by FACS analysis (reference value: 63.74%); assay type: functional
MCF7 [14] = test: Antiproliferative activity against human ER-negative MCF7 cells after 24 hrs by MTT assay; assay type: functional, cell-based; settings: mcf7

| SMILES | inhibition (MDA-MB-231 [1]) | inhibition (MCF7 [2]) | inhibition [3] | Activity (MDA-MB-231 [4]) | inhibition (MCF7 [5]) | inhibition [6] | inhibition [7] | inhibition (MDA-MB-231 [8]) | Activity (MCF7 [9]) | inhibition [10] | inhibition [11] | Activity (MDA-MB-231 [12]) [%] | Activity (Mus musculus) | Activity (MDA-MB-231 [13]) [%] | EC50 (MCF7 [14]) [µM] |
| --- | --- | --- | --- | --- | --- | --- | --- | --- | --- | --- | --- | --- | --- | --- | --- |
| CCN(CC)CCO/N=C(\c1ccc(SC)cc1)c1cccc2ccccc12 | Active | inactive | inactive | Active | inactive | inactive | inactive | Active | Active | inactive | Active |  |  |  |  |
| CCN(CC)CCO/N=C(\c1ccc(SC)cc1)c1cccc2ccccc12.O=C(O)C(=O)O |  |  |  |  |  |  |  |  |  |  |  | 3.65 | Non-toxic | 88 | 7.5 |
